Measured values from ChEMBL document CHEMBL1126590, “32-Methyl-32-oxylanosterols: dual-action inhibitors of cholesterol biosynthesis” (J Med Chem, 1993).

Tests used:
[1] = biological target: T1, Lanosterol 14-alpha demethylase (Rattus norvegicus, UniProt Q64654); test: (§1) Inhibition rat liver microsome cytochrome P450DM; format: microsomes
T1 sequence (Q64654 whole entry): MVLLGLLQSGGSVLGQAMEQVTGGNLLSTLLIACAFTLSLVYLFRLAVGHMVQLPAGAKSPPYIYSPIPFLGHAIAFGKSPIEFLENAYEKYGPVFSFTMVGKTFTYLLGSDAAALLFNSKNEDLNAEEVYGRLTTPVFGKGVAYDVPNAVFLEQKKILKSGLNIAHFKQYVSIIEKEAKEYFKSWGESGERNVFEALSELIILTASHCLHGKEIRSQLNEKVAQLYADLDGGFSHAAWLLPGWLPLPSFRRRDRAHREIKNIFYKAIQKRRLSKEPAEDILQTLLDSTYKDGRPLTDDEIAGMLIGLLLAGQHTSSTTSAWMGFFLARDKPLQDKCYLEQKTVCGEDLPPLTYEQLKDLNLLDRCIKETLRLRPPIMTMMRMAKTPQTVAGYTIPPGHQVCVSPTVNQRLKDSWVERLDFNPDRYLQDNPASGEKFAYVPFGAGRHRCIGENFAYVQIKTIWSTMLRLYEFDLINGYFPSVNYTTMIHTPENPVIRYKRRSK
Outline: (§2)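 Buffer: phosphate pH 7.4 with glutathione, EDTA, 20% glycerol, NAD(P)H cofactors, isocitrate/isocitrate dehydrogenase, MgCl2, AY-9944, NaCN. Diene product quantified by UV-HPLC. IC50 taken from linear plots of reciprocal turnover vs inhibitor concentration.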

[2] = biological target: Lanosterol 14-alpha demethylase (Cricetulus griseus); test: Inhibition of cytochrome P450DM in intact CHO cells
[3] = biological target: T2, 3-hydroxy-3-methylglutaryl-coenzyme A reductase (Homo sapiens, UniProt P04035); test: Inhibition of HMG-coA Reductase enzyme in chinese hamster ovary cells; format: cell-based, Cricetulus griseus, CHO
T2 sequence (P04035 whole entry): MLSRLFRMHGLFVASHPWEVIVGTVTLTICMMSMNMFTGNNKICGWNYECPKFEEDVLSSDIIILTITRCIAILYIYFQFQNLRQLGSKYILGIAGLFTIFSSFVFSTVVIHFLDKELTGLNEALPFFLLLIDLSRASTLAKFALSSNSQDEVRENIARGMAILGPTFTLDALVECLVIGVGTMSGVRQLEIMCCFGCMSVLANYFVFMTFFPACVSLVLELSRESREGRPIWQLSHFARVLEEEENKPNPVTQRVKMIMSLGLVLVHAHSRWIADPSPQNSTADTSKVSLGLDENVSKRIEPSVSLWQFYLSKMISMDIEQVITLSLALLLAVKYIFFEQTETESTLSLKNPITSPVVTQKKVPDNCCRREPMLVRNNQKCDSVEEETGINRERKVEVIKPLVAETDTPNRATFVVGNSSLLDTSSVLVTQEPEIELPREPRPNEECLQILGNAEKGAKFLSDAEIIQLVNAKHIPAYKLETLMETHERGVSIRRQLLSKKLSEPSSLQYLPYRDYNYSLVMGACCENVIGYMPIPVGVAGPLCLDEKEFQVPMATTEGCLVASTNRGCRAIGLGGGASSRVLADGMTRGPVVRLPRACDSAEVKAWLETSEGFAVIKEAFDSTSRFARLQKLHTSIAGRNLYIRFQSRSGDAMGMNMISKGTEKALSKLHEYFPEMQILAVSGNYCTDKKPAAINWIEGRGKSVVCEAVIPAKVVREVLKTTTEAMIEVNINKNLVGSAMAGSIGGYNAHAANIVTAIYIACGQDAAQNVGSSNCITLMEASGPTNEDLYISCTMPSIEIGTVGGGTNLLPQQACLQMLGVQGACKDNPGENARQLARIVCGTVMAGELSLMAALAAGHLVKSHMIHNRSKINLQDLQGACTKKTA
Outline: (§3)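 Cells grown in McCoy's 5a medium with 1% delipidated FBS under 5% CO2 and treated 4 h with compound given as a BSA suspension from an ethanol stock (final BSA 0.5 mg/mL, ethanol ≤0.5%). Cells permeabilized with 30 μg/mL digitonin in CSK buffer pH 6.8, then preincubated 20 min at 37 °C. Conversion of [14C]HMG-CoA to mevalonolactone measured with [3H]mevalonolactone internal standard and TLC separation. Value is the concentration reducing activity to 50% of control.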

[4] = biological target: T2, 3-hydroxy-3-methylglutaryl-coenzyme A reductase; test: Inhibition of HMG-coA Reductase enzyme in AR45 cells; format: cell-based; outline: as §3
[5] = substrate: [H][C@]1([C@]([H])(C)CCCC(C)C)CC[C@@]2(C)C3=C(CC[C@]12C)[C@@]1(C)CC[C@H](O)C(C)(C)C1CC3; test: as §1; format: microsomes; outline: as §2

CC(=O)[C@@]12CC[C@H]([C@H](C)CCCC(C)C)[C@@]1(C)CCC1C2=CCC2C(C)(C)[C@@H](O)CC[C@]12C (stereo partly drawn)
IC50 [1]: 9100 nM | IC50 [2]: 2700 nM | IC50 [3]: 1000 nM | IC50 [4]: > 20000 nM

CC(C)CCC[C@@H](C)[C@H]1CC[C@@]2(C(C)O)C3=CCC4C(C)(C)[C@@H](O)CC[C@]4(C)C3CC[C@]12C (stereo in doubt; 17a)
IC50 [1]: 330 nM | IC50 [2]: 300 nM | IC50 [3]: 3000 nM | IC50 ([4]; ar45): > 20000 nM

CC(C)CCC[C@@H](C)[C@H]1CC[C@@]2(C(C)O)C3=CCC4C(C)(C)[C@@H](O)CC[C@]4(C)C3CC[C@]12C (stereo in doubt; 17b)
IC50 [1]: 1600 nM | IC50 [2]: 300 nM | IC50 [3]: 1500 nM | IC50 [4]: > 20000 nM

B1: Lanosterol 14-alpha demethylase (Rattus norvegicus) (protein)
chain: T1 sequence (Q64654 whole entry)
Km [5]: 33 µM
